Screening data: PubChem BioAssay, several laboratories
HCV core dimer: inhibitors of HCV core protein dimerization, primary screen, biochemical, TR-FRET, high-throughput; TR-FRET GST/Flag-core106 dimerization, 1536-well; inhibition, % at 5 µM; hit rate 0.33% among 300,000;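 active = inhibition above the mean of all tested compounds plus 3 SD, set per screening campaign, cut at about 45% in these data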
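System: GST-tagged and Flag-tagged HCV core protein residues 1-106 / Input: core106 proteins, GST 13.5 nM and Flag 17 nM / Buffer or medium: KF-containing HEPES buffer, pH 7.45, DTT, CHAPS, BSA / Probe or stimulus: Eu-anti-GST and XL665-anti-Flag labelled anti-tag antibodies / Schedule: 4 h, 22.5 °C incubation / Technique: TR-FRET 671 and 617 nm emission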
HSF1 activator: HSF-1 activators, primary screen, NIH3T3-HGL cells, MG132 stress, luminescence, single point | NIH3T3-HGL HSF-1 luciferase reporter, 8 h; 100% = twice DMSO control signal | activation, % at 9 µM | hit rate 1.7% among 300,000 | AID 504408, 2011;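 active = mean replicate activation of at least 50% with a set share of replicates each reaching 50%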
HSP90 refold inh: HSP90 inhibitors, primary screen, cell lysate, luminescence. Heat shock protein HSP 90 (rabbit reticulocyte lysate; luciferase refolding). Rabbit reticulocyte lysate, luciferase refolding luminescence, 3 h. inhibition, % at 5.6 µM. hit rate 0.91% among 290,000. AID 1789, 2009;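 active = inhibition above the screen-wide mean plus 3 SD, computed separately per campaign, cut at about 16% in these data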;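 note: inhibitors lower the luminescence because luciferase stays unfolded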
DNA FID counter: compounds displacing fluorescent DNA intercalator, primary screen, artefact control for HCV NS3 helicase inhibitor project, biochemical, FID fluorescence | inhibition, % at 7.9 µM | hit rate 0.17% among 290,000 | DNA fluorescent intercalator displacement; in the data active = inhibition above about 37%;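 note: higher means more ethidium bromide displaced from hairpin DNA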
HCV NS3 hel inh: inhibitors of HCV NS3 helicase, primary screen, biochemical, Cy5 molecular beacon fluorescence; NS3 helicase DNA unwinding; Hepatitis C virus NS3 helicase; AID 1800, 2009; inhibition, % at 10.9 µM; hit rate 0.56% among 290,000;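 active = inhibition above the mean of all tested compounds plus 3 SD, set per campaign, cut at about 35% in these data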
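System: HCV NS3 helicase fragment; control set: DMSO and thioflavine S; technique: Cy5 fluorescence at 0 and 60 min, beacon hairpin quenching; reagent: beacon DNA duplex substrate plus ATP; replicates: singlicate; schedule: 1 h reaction at 25 °C, ATP-initiated; medium: MOPS buffer pH 6.5 with MgCl2, DTT, Tween20, BSA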
HSF1 inhib: HSF1 inhibitors in luciferase reporter cells, primary screen, cell-based, NIH3T3, luminescence; NIH3T3-HGL HSE-luciferase, MG132-induced, luminescence 8 h; hits give low values; activity change, negative = inhibition, % at 7.5 µM (by protocol); hit rate 0.77% among 300,000; AID 2098, 2009;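 active = more than half of replicate wells show activity change below -50%, luminescence cut by over half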;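 note: luciferase reports HSF-1 transcriptional activity via heat shock element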
HSP90 inh confirm: HSP90 inhibitors, confirmation, cell lysate, luminescence; shares compounds with HSP90 refold inh; inhibition, % at 5.9 µM; hit rate 64% among 2,300; rabbit reticulocyte lysate, luciferase refolding luminescence, 3 h; in the data active = inhibition above about 18%
luciferase ctr: firefly luciferase inhibitors, HSP90 counter-screen, confirmation, artefact control for HSP90 inhibitor project, biochemical, luminescence, triplicate. shares compounds with HSP90 refold inh. purified native firefly luciferase. inhibition, % at 5.9 µM. hit rate 48% among 2,300;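 active = inhibition above the mean inhibition of all tested sample wells plus 3 SD, cut at about 10% in these data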
Target sequence (P08659 whole entry, looked up): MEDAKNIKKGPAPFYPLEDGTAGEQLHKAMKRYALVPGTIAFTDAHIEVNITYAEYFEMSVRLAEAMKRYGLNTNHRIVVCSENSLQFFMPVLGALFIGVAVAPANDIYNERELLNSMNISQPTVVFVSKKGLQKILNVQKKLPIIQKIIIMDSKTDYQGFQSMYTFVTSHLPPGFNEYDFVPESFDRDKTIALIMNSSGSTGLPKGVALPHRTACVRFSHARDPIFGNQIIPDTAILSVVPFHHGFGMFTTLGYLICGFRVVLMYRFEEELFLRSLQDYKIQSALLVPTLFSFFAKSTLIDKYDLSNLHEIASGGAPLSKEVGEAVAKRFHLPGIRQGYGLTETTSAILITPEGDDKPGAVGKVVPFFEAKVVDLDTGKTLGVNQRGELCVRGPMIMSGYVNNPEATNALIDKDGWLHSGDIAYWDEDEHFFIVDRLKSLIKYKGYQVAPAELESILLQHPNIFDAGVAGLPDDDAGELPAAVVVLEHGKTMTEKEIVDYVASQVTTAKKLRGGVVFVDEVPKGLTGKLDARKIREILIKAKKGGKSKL
A number is an active result; – = inactive; · = not tested or not shown. Compounds with a hit are over-represented: about 3.9% of the library has one in this group of screens.

SMILES	HCV core dimer	HSF1 activator	HSP90 refold inh	DNA FID counter	HCV NS3 hel inh	HSF1 inhib	HSP90 inh confirm	luciferase ctr
Cc1nn(-c2ccccc2)c(Cl)c1/C=N/NC(=O)c1ccc(CNc2ccccc2)o1	–	–	–	–	–	–	·	·
O=C(c1cc(-c2ccccc2Cl)on1)N1CCCC1	–	–	51	–	–	–	55	49
CCOc1ccc2ccccc2c1C(=O)NCC(c1ccc(N(C)C)cc1)N(C)C (stereo unspecified)	–	–	–	–	–	–	·	·
COc1cccc(NC(=O)c2sc3nc(N4CCOCC4)c4c(c3c2N)CCCC4)c1	–	–	–	–	–	–	·	·
C/C(=C\C(=O)c1ccccc1)NNc1nc2ccccc2s1	–	–	36.5	–	–	–	–	–
Cc1ccc(C(=O)Nc2ccc(N3CCN(C)CC3)cc2)cc1C	–	–	22	–	–	-51	29	23
COCCn1c(SCC(=O)Nc2cccc(C)n2)nnc1-c1ccco1	–	–	–	–	–	–	·	·
COc1ccc2nc(SCC(=O)NCc3ccccc3)[nH]c2c1	·	–	–	–	–	–	·	·
O=C(Nc1cccc(Cl)c1)Nc1cccc(C(=O)O)c1	–	–	50.8	–	–	–	69.4	62.8
CC(C)C(=O)N(Cc1cc(=O)[nH]c2ccccc12)c1ccccc1	–	–	80.6	–	–	–	–	–
O=C1CC[C@H](OCc2ccccc2)CCN1[C@H](CSc1ccccc1)Cc1ccccc1	–	–	26.9	–	–	–	–	–
CCOC(=O)CS(=O)(=O)c1nc(-c2ccc(F)cc2)cc(C(F)(F)F)n1	–	88	53	–	–	–	–	–
O=C(CN(Cc1ccccc1)S(=O)(=O)c1ccccc1)N/N=C/c1ccc([N+](=O)[O-])cc1	–	–	–	–	–	–	·	·
CCOC(=O)c1cn2nc(N3CCCC3)ccc2n1	–	–	34.1	–	–	–	67.0	42.9
CCCCCCCNC(=O)C1(CC2CC(c3ccccc3)=NO2)CCN(C(=O)OC(C)(C)C)CC1 (stereo unspecified)	–	·	·	·	·	·	·	·
O=c1c(Cl)c(N2CCCCC2)cnn1-c1nc2ccccc2[nH]1	–	–	65.3	–	–	–	86.1	79.6
COc1ccc(-n2c(C)cc(/C=N/Nc3nnc(C)n3N)c2C)cc1	–	–	75	–	–	–	–	–
O=C(N/N=C/c1cccc(O)c1)c1ccc2c(c1)OCCO2	–	–	48	–	–	–	59	39
Oc1ccc(-c2cn3cc(C(F)(F)F)ccc3n2)cc1	–	–	17	–	–	–	49	40
c1ccc2sc(-c3ccc4c(c3)OCO4)nc2c1	–	·	19.0	–	–	·	59.7	55.8
Cn1c2ccccc2c(=O)c2cc(C#CC3(O)CCCCC3)ccc21	–	–	72.4	–	–	-84.7	76.3	71.4
Cc1cc(C(=O)Cn2nnc3ccccc3c2=O)c(C)n1Cc1cccs1	–	–	34.5	–	–	–	52.7	45.0
CS(=O)(=O)N1CCCC(c2nc(-c3ccc(S(=O)(=O)NCc4ccccc4)cc3)no2)C1 (stereo unspecified)	–	–	–	–	–	–	·	·
CCc1ccc(CCC(=O)Nc2ccc(C(C)=O)cc2)o1	–	–	–	–	–	–	·	·
Cc1oc(-c2ccc(-c3ccccc3)cc2)nc1CN(C)C1CCOC1 (stereo unspecified)	–	–	75	–	–	–	86	–
SMILES	HCV core dimer	HSF1 activator	HSP90 refold inh	DNA FID counter	HCV NS3 hel inh	HSF1 inhib	HSP90 inh confirm	luciferase ctr
O=C(NNc1nc2ccccc2o1)c1ccccc1	–	–	20	–	–	–	28	20
O=C(Nc1cccc(C(=O)O)c1)Nc1cccc2ccccc12	–	–	18.7	–	–	–	31.7	15.3
O=C(Nc1ccc(O)c(-c2nc3ccccc3s2)c1)c1cccs1	–	–	–	–	–	–	·	·
CC1(C)CC(=O)C(C=NCCN2CCN(C(=S)Nc3ccc(F)cc3)CC2)=C(O)C1	–	–	–	–	–	–	·	·
CN(C)c1ccc(C(=S)NCc2ccco2)cc1	–	–	57	–	–	–	65	38
Cc1ccc(NC(=O)CCNS(=O)(=O)c2ccc3[nH]c(=O)oc3c2)c(Cl)c1	–	–	–	–	–	–	·	·
Cc1nc2ccc(NC(=O)c3cccs3)cc2s1	–	–	–	–	–	–	·	·
CC(C)c1ccc2oc(-c3cc(N)ccc3O)nc2c1	–	–	46	–	–	–	80	79
O=C(Nc1cccc(O)c1)c1cc(-c2ccccc2Cl)on1	–	–	41	–	–	-58	63	48
CCOc1ccc(NC(=O)c2ccccn2)cc1	–	–	82.5	–	–	–	87.9	79.6
CCOc1ccc(NC(=O)Nc2cccc(C(=O)O)c2)cc1	–	–	88.9	–	–	-71.5	89.6	85.5
O=C(Nc1ncc(Cc2cccc(Cl)c2)s1)C1CCCO1 (stereo unspecified)	–	–	–	–	–	–	·	·
COc1cccc(-c2cc(C(=O)N3CCOCC3)no2)c1	–	61	18	–	–	–	19	–
Cc1nn(CC(=O)NCCCN2CCN(C)CC2)c(=O)c2cc(-c3ccccc3)nn12	–	–	–	–	–	–	·	·
CCC(C)/C=C/C1=CC2=C(Cl)C(=O)C3(C)OC(=O)C(C(=O)C(C)C(C)O)C3C2=CO1 (stereo unspecified)	–	–	–	–	–	–	·	·
O=C(Nc1ncccc1O)c1ccc(OCC2CCCO2)cc1 (stereo unspecified)	–	–	23.9	–	–	–	43.6	19.8
Cc1cc(C(=O)Nc2ccc(S(=O)(=O)N3CCCC3)cc2)no1	–	–	–	–	–	–	·	·
Cc1cccc2c3nc4ccccc4nc3n(CCCN3C(=O)c4ccccc4C3=O)c12	·	–	24.9	–	–	–	–	–
S=c1[nH]nc(-c2ccc(Cl)cc2)n1/N=C/C=C/c1ccco1	–	–	–	–	–	–	·	·
CN(C)C(CNC(=O)C1CCN(S(=O)(=O)c2cccc(C(F)(F)F)c2)CC1)c1ccccc1 (stereo unspecified)	–	–	40	–	–	–	–	–
COc1ccc(-c2nc(CS(=O)(=O)CC(=O)NCCCc3ccccc3)c(C)o2)cc1	–	–	–	–	–	–	·	·
COc1cc(NC(=O)CSc2nnc3ccc(-c4cccnc4)nn23)cc(OC)c1	–	–	·	·	·	–	·	·
Cc1nc(-c2cccc(NC(=O)c3ccc(Br)o3)c2)cs1	·	·	–	–	–	·	·	·
CCC(C(=O)Nc1cc(Cl)c(OC)cc1OC)c1ccccc1 (stereo unspecified)	–	–	–	–	–	–	·	·
O=C(N[C@@H](Cc1c[nH]c2ccccc12)C(=O)O)C1CCN(S(=O)(=O)c2cccs2)CC1	–	–	20	–	–	–	–	–
